A word on the IC50: it is the concentration needed to halve the response being measured. What is called EC90 is the concentration at which the effect reaches the 90% level. The EC50 is the concentration that produces a half-maximal response. By CC50 is commonly meant the concentration giving 50% cytotoxicity.

These results are taken from ChEMBL document CHEMBL1255448, “The 6-aminoquinolone WC5 inhibits human cytomegalovirus replication at an early stage by interfering with the transactivating activity of viral immediate-early 2 protein” (Antimicrob Agents Chemother, 2010).

Series [1] relates to Human betaherpesvirus 5. The series can be described thus: Antiviral activity against 0.1 MOI human cytomegalovirus AD169 infected in human HFF assessed as inhibition of late phase UL55 protein expression after 72 hrs of infection by Western blot analysis. In kind it is functional, organism-based. The procedure, abridged:
(§1)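 HFF infected with HCMV AD169 at MOI 0.1 PFU/cell, treated with 50 µM compound or 0.2% DMSO. ActD 5 µg/ml, CHX 75 µg/ml and FOS 750 µM served as controls. Harvests at 24, 48 and 72 h p.i. were lysed in NP-40 buffer, then SDS-PAGE and PVDF blotting. Probes were anti-IE1/IE2 (p72/p86) MAb or anti-UL55, then HRP secondary and ECL. β-actin reprobe was the internal control.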

Series [2] in a line: Inhibition of human cytomegalovirus DNA polymerase catalytic subunit UL54 assessed as incorporation of [3H]dTTP. The arrangement: species or system Human betaherpesvirus 5. The procedure, abridged: (§2)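 Filter-based assay with purified baculovirus-expressed UL54 catalytic subunit, alone or with UL44 accessory subunit. Incorporation of [3H]dTTP into poly(dA)-oligo(dT)12-18 template-primer was measured across serial compound dilutions, with FOS as control. Means ± standard deviations from four independent experiments.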

Series [3] can be described thus: Inhibition of human cytomegalovirus DNA polymerase catalytic subunit UL54/UL44 assessed as incorporation of [3H]dTTP. The arrangement: species or system Human betaherpesvirus 5. The procedure, abridged:
as §2

Series [4] in a line: Selectivity index, ratio of CC50 for human HFF to EC50 for human cytomegalovirus AD169. The procedure, abridged: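 Selectivity index is CC50 from the HFF MTT assay divided by EC50 from the AD169 plaque reduction assay in HFF.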
Series [5] deals with Human betaherpesvirus 5. Put plainly: Antiviral activity against 0.1 MOI human cytomegalovirus AD169 infected in human HFF assessed as virus yield reduction by yield reduction assay. In kind it is functional, organism-based. As to conditions: Human betaherpesvirus 5, AD169.
The test system of series [6] is Human betaherpesvirus 5. The series can be described thus: Antiviral activity against 1 MOI human cytomegalovirus AD169 infected in human HFF assessed as virus yield reduction by yield reduction assay. In kind it is functional, organism-based. As to conditions: Human betaherpesvirus 5, AD169.
Series [7] relates to Human betaherpesvirus 5. The series can be described thus: Antiviral activity against 0.1 MOI human cytomegalovirus AD169 infected in human HFF assessed as inhibition of viral replication up to 72 hrs post infection. The format is functional, organism-based.
The subject of series [8] is Human betaherpesvirus 5. Put plainly: Antiviral activity against human cytomegalovirus AD169 infected in human HFF assessed as inhibition of plaque formation by plaque reduction assay. In kind it is functional, organism-based. The following applies: Human betaherpesvirus 5, AD169. The procedure, abridged:
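Plaque reduction against AD169 in HFF. EC50 is the concentration giving 50% inhibition of plaque formation, reported as mean ± SD of at least three independent experiments run in duplicate.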

Series [9] relates to Human betaherpesvirus 5. The series can be described thus: Antiviral activity against 0.1 MOI human cytomegalovirus AD169 infected in human HFF assessed as inhibition of early phase mRNA expression after 16 hrs by RT-PCR analysis. The format is functional, organism-based. The procedure, abridged:
(§3)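 HFF seeded at 6×10^5 per well, infected with AD169 at MOI 0.1 PFU/cell, then given 50 µM drug or 0.2% DMSO. ActD 5 µg/ml, CHX 75 µg/ml and FOS 750 µM served as IE, E and L transcription controls. Total RNA was taken at 16 and 48 h p.i.; 1 µg was reverse-transcribed with random hexamers and MuLV RT. PCR used UL122/UL123 (IE), UL54/UL84 (E) and UL55/UL75 (L) primers with a β-actin control, and products were read on ethidium bromide agarose gels.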

The test system of series [10] is Human betaherpesvirus 5. The series can be described thus: Antiviral activity against 0.1 MOI human cytomegalovirus AD169 infected in human HFF assessed as inhibition of early phase mRNA expression after 48 hrs by RT-PCR analysis. The format is functional, organism-based. The procedure, abridged:
as §3

Series [11] deals with Human betaherpesvirus 5. Put plainly: Antiviral activity against 0.1 MOI human cytomegalovirus AD169 infected in human HFF assessed as inhibition of immediate early phase mRNA expression after 48 hrs by RT-PCR analysis. In kind it is functional, organism-based. The procedure, abridged:
as §3

In series [12] the test system is Human betaherpesvirus 5. The series can be described thus: Antiviral activity against 0.1 MOI human cytomegalovirus AD169 infected in human HFF assessed as inhibition of late phase mRNA expression after 16 hrs by RT-PCR analysis. In kind it is functional, organism-based. The procedure, abridged: as §3
The subject of series [13] is Human betaherpesvirus 5. The series can be described thus: Antiviral activity against 0.1 MOI human cytomegalovirus AD169 infected in human HFF assessed as inhibition of immediate early phase mRNA expression after 16 hrs by RT-PCR analysis. The format is functional, organism-based. The procedure, abridged: as §3
Series [14] relates to Human betaherpesvirus 5. Put plainly: Antiviral activity against 0.1 MOI human cytomegalovirus AD169 infected in human HFF assessed as inhibition of early phase UL54 mRNA expression after 16 hrs by RT-PCR analysis.
Series [15] deals with Human betaherpesvirus 5. Put plainly: Antiviral activity against 0.1 MOI human cytomegalovirus AD169 infected in human HFF assessed as inhibition of immediate early phase P86 protein expression after 24 hrs by Western blot analysis. In kind it is functional, organism-based. The procedure, abridged:
as §1
For orientation: Immunoblotting shows a protein as a band on a membrane.

Series [16] relates to Human betaherpesvirus 5. The series can be described thus: Antiviral activity against 0.1 MOI human cytomegalovirus AD169 infected in human HFF assessed as inhibition of immediate early phase P72 protein expression after 24 hrs by Western blot analysis. The format is functional, organism-based. The procedure, abridged:
as §1

Series [17] concerns Human betaherpesvirus 5. Put plainly: Antiviral activity against 0.1 MOI human cytomegalovirus AD169 infected in human HFF assessed as inhibition of early phase UL84 mRNA expression after 16 hrs by RT-PCR analysis.
A short description of series [18]: Cytotoxicity against human HFF by MTT assay. In kind it is cell-based. As to conditions: HFF cells. The procedure, abridged:
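Cytotoxicity in HFF was measured by MTT reduction. CC50 is the concentration causing 50% cytotoxicity, reported as mean ± SD of at least three independent experiments run in quadruplicate.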
(Formazan colour is commonly taken as a measure of viable cells.)

Series [19] deals with Human betaherpesvirus 5. The series can be described thus: Antiviral activity against 0.1 MOI human cytomegalovirus AD169 infected in human U373-MG cells expressing UL54-EGFP reporter assessed as inhibition of EGFP expression after 48 hrs of infection by confocal fluorescence microscopy. In kind it is functional, organism-based. The following applies: U-373MG ATCC. The procedure, abridged:
(§4)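 Stable U373-MG reporter cells were seeded on coverslips at 3×10^5 per well and infected with AD169 at MOI 0.1 or 0.5. They were then treated with 50 µM drug, 5 µM fomivirsen (also given 1 h before and during infection) or 0.2% DMSO. At 48 h p.i. cells were fixed in 4% paraformaldehyde for 15 min, and EGFP-positive cells were counted by confocal microscopy at 20×.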

Series [20] has as its system Human betaherpesvirus 5. The series can be described thus: Antiviral activity against 0.1 MOI human cytomegalovirus AD169 infected in human U373-MG cells expressing UL112/113-EGFP reporter assessed as inhibition of EGFP expression after 48 hrs of infection by confocal fluorescence microscopy. In kind it is functional, organism-based. The following applies: U-373MG ATCC. The procedure, abridged:
as §4

Activity calls are given as the source filed them. The calls are words filed in the database; no cut-off is given here. *1 amine or outer side, *2 acyl side, *3 side chain or, on linkers, in order; H or OH if unused. Where a SMILES comes first, the peptide text is derived from it. Bridges are numbered along the chain shown (N, C = ends). Roman numbers before positions name the chains, in order. [ ]: non-standard residue; d: D form. Actinocin(9to1) = Cc1c2oc3c(C)ccc(C(=O)[*:1])c3nc-2c(C(=O)[*:2])c(N)c1=O; NMeV = CN[C@H](C(=O)O)C(C)C; Sar = CNCC(=O)O

With `O=C(NCP(=O)(O)O)OCc1ccccc1` [(BENZYLOXYCARBONYLAMINO)METHYLPHOSPHONIC ACID], the inhibition entry in [1] is “Active”. Also, the results for the IC50 in series [2] and in series [3] were 3.1 µM and 5.5 µM, respectively.
In the case of `Nc1nc2c(ncn2COC(CO)CO)c(=O)[nH]1` [GANCICLOVIR], the “Selectivity Index” value in series [4] turned out to be 289. Besides, the EC90 in series [5] amounted to 1 µM; in [6], 0.8 µM. The outcome in series [7] was inactive. Also, in [8], the EC50 amounted to 1.9 µM.
For `Cc1c2oc3c(C)ccc(C(=O)N[C@@H]4C(=O)N[C@H](C(C)C)C(=O)N5CCC[C@H]5C(=O)N(C)CC(=O)N(C)[C@@H](C(C)C)C(=O)O[C@@H]4C)c3nc-2c(C(=O)N[C@@H]2C(=O)N[C@H](C(C)C)C(=O)N3CCC[C@H]3C(=O)N(C)CC(=O)N(C)[C@@H](C(C)C)C(=O)O[C@@H]2C)c(N)c1=O` (I: T[dV]P[Sar][NMeV] / II: T[dV]P[Sar][NMeV]; ester I:1-I:C, II:1-II:C; linker I:N-II:N via Actinocin(9to1)), the inhibition result in series [9], in series [10], in series [11], in series [12] and in series [13] was “inactive” each time.
Regarding `C[C@@H]1C[C@@H]([C@H](O)CC2CC(=O)NC(=O)C2)C(=O)[C@@H](C)C1`, the inhibition entry in [14], in [15], in series [16] and in series [17] was “Active” in each case.
As for `Nc1cc2c(=O)c(C(=O)O)cn(C3CC3)c2cc1N1CCN(c2nc3ccccc3s2)CC1`, in series [4], the “Selectivity Index” value stood at 225. Also, in [8], the EC50 came to 0.02 µM.
Consider `O=C(O)c1cn(C2CC2)c2cc(N3CCN(c4ccccn4)CC3)ccc2c1=O`, for which the “Selectivity Index” value in series [4] is 70. This molecule also returned a CC50 in series [18] of 390 µM. In addition, in series [8], the EC50 stood at 5.6 µM.
In the same order, the values of `CC(C)(C)n1cc(C(=O)O)c(=O)c2cc(N)c(N3CCN(c4ccccn4)CC3)cc21` are “>=13”, not below 475 µM and 36.7 µM.
On to FOMIVIRSEN SODIUM, for which the inhibition entry in series [19] and in [20] was “Active” in each case.
Regarding `CCOC(=O)c1cn(C2CC2)c2cc(N3CCN(c4ccccn4)CC3)c(N)cc2c1=O`, in [4], the Selectivity Index is more than 8. The same molecule showed a CC50 in series [18] of 409 µM. Also, the EC50 in series [8] is more than 50 µM.
For `CC(C)(C)n1cc(C(=O)O)c(=O)c2cc(N)c(N3CCN(c4nc5ccccc5s4)CC3)cc21`, in that order: 32, 5.8 µM and 0.18 µM.
For the molecule `Cn1cc(C(=O)O)c(=O)c2cc(N)c(N3CCN(c4ccccn4)CC3)cc21`, the “Selectivity Index” value in [4] stood at 77. The EC50 in [8] was determined as 0.7 µM.
